Screening data: PubChem, Columbia University Molecular Screening Center
Insulin prom act: TRM-6 insulin promoter activation; TRM-6 cells (human fetal islet line), insulin promoter eGFP reporter, imaging; plate-scaled: unstimulated 0, stimulated control 100; activation, % at 2 µM; 130,000 tested, 0.81% active;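 active = activation at 2 µM above a set limit, confirmed on inspection of the cell images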;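 note: share of cells whose green reporter signal exceeds an intensity cutoff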
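Assay system: TRM-6 insulin promoter–eGFP reporter cells / Input: 1,000 cells per well / Medium: Low-glucose (5.5 mM) medium with tamoxifen / Also added: tamoxifen inducer, 0.75 µM, in seeding medium / Timing: overnight tamoxifen, then two-day compound incubation at 37 °C / Signal: automated fluorescence imaging of paraformaldehyde-fixed, Hoechst-counterstained cells, green channel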
Numbers stand for hits; i = inactive. The full list was thinned out, with hits kept by preference.

SMILES	Insulin prom act
CCOc1ccc(-n2c(SCC)nc3c(c2=O)SCC3)cc1	i
CCc1ccc(NC(=O)CSc2ccccn2)cc1	i
COc1ccc(/C=C/C(=O)NCCOc2ccc(C)cc2)cc1	i
O=C1C2C3C=CC(C3)C2C(=O)N1c1ccc(N2CCN(c3ccccn3)CC2)c([N+](=O)[O-])c1 (stereo not drawn)	i
CN1CCC(=NNC(=O)CN(c2ccc(Oc3ccccc3)cc2)S(C)(=O)=O)CC1	454
CC(Oc1cc(Cl)ccc1Cl)C(=O)N/N=C\c1ccnn1C (stereo not drawn)	i
Cc1ccc(CCNC(=O)C2CCN(S(=O)(=O)c3cccc4nsnc34)CC2)cc1	i
O=C(CS(=O)CC(=O)N(CC(=O)NC1CCCC1)c1ccc2c(c1)OCCO2)Nc1ccc(F)cc1 (stereo not drawn)	i
CC(C)c1cc(N=NC(N)=O)cc(C(C)C)c1O	i
COc1ccc(CC(=O)Nc2cccc(-c3ccc4nnc(C)n4n3)c2)cc1	i
Clc1ccccc1N=C1NN=C(c2cccs2)CS1	i
Cc1ccnc(SCc2cc(=O)c(OC(=O)c3ccccc3)co2)n1	428
CCc1nc(N)c(C#N)c(-c2cccc3ccccc23)c1C	i
COc1ccc(N2C(=O)CC(Sc3nc(C)c4c(n3)CCCC4)C2=O)cc1 (stereo not drawn)	i
CCC(=O)Oc1ccc(C(=O)Nc2ccc3c(c2)C(=O)N(C2CCCCC2)C3=O)cc1	i
Nc1c(C(=O)Nc2ccccc2)sc2nc(-c3ccco3)ccc12	i
Cc1ccc(C)c(N(CC(=O)NN=C2CCN(C)CC2)S(=O)(=O)c2ccccc2)c1	i
Cc1ccc(C)c(CN2CCCNC2=O)c1	i
CC(=O)OC(COc1cccc(C)c1)Cn1cnc2ccccc21 (stereo not drawn)	407
O=C(CN1CCc2ccccc2C1)Nc1ccc(F)cc1F	i
CCOc1ccc(NC(=O)C2CCCN(C(=O)NCc3ccccc3)C2)cc1 (stereo not drawn)	493
O=C(CC(=O)N/N=C\c1c(Cl)cccc1Cl)NCc1ccccc1	i
FC(F)(F)c1cnc(-c2cnc(-c3cccnc3)nc2)c(Cl)c1	i
COc1ccc(/C=N/NC(=O)C(=O)N2CCN(c3ccccc3OC)CC2)cc1	i
COCCNC(=S)NC(=O)c1ccc(C(C)(C)C)cc1	i
SMILES	Insulin prom act
O=C(NCCSCc1ccco1)Nc1ccccc1	i
CCN=C1SC(CC(=O)NCCc2ccc(OC)c(OC)c2)C(=O)N1CC (stereo not drawn)	i
Cc1ccc2nc(N3CCOCC3)c(C=O)c(=O)n2c1	i
COCCCn1c(CCC(=O)O)ccc1-c1cccs1	86.5
C[n+]1cc[nH]c1SCC(=O)c1ccccc1	i
Cc1cccc(OCc2n[nH]c(=S)n2C2CCCCC2)c1	i
CC(Oc1ccc(Cl)cc1Cl)c1ccn[nH]1 (stereo not drawn)	306
CCOC(=O)C(CC)Sc1nc(-c2ccc(OC)cc2)nc2c1c(=O)n(C)c(=O)n2C (stereo not drawn)	i
COc1ccccc1C(C#N)N1N=C(C)CC1(C)C (stereo not drawn)	i
CC(C)c1ccc(NC(=O)COC(=O)CCC(=O)c2cccs2)cc1	i
CCSc1nnc(-c2cc(Br)ccc2N=Cc2c(C)[nH]n(-c3ccccc3)c2=O)c(=O)[nH]1	356
Cc1oc2ccc(NS(=O)(=O)c3ccccc3)cc2c1C(=O)Nc1ccccc1	i
COc1ccc(S(=O)(=O)CC2(O)CCN(C(=O)C(C)(C)C)CC2)cc1	i
CC(=O)C1=C(O)C(=O)N(CCCn2ccnc2)C1c1ccc(Br)cc1 (stereo not drawn)	346.7
COc1ccccc1Oc1coc2c(CN3CCN(C)CC3)c(O)ccc2c1=O	i
CCOC(=O)N1CCN(C(=O)COc2ccc(S(=O)(=O)NC3CCCCC3)cc2C)CC1	i
CC1=NN(c2ccccc2)C(=O)/C1=C/C=C/c1ccc(N(C)C)cc1	i
CCn1c(NC(=O)c2ccc(C)cc2)c2ccccc2nc1=O	i
COc1ccc(Br)cc1CNC(=O)C1CCN(S(=O)(=O)N2CCCCC2)CC1	169
COC(=O)c1ccc(CNC(=O)COc2ccccc2Br)o1	i
Cc1cc(C)nc(SCC(=O)OCC(=O)Nc2nc3ccccc3s2)n1	i
CCOc1ccc(CN2C(=O)c3ccccc3C2C(=O)NCc2cccnc2)cc1 (stereo not drawn)	i
COC(=O)c1sccc1-n1cccc1C(=O)NCc1ccccc1	i
O=[N+]([O-])c1ccc(Cl)c(/C=N/N2CCN(c3ccccc3)CC2)c1	i
CSc1nn2c(C)c(C)c(C)nc2c1C#N	322
SMILES	Insulin prom act
COc1cccc(OC)c1OCCN(C)C	i
O=C(c1ccc([N+](=O)[O-])c(CS(=O)(=O)c2ccc(Cl)cc2)c1)N1CCCCC1	i
Cc1ccc(SC(C)C(=O)Nc2ccccc2C(=O)N2CCOCC2)cc1 (stereo not drawn)	83
CCc1c(O)nc(SCC(=O)Nc2ccccc2C)[nH]c1=O	i
CN(C)c1nnnn1Cc1ccc(Cl)cc1Cl	i
Cc1ccc(NC(=O)CSc2nnc(-c3ccncc3)n2C)cc1S(=O)(=O)N1CCOCC1	i
Cc1nccn1CC(=O)N/N=C/c1cccc(O)c1	i
N#Cc1c(-c2ccccc2)ccn(Cc2ccc(Cl)cc2)c1=O	i
COc1ccc2nc(NC(=O)Nc3ccccc3)sc2c1	i
Cc1ncoc1C(=O)Nc1nccs1	i
N#C/C(=C/c1ccc(N2CCCCC2)o1)C(=O)Nc1ccc2ccccc2c1	i
O=C(CCNC(=O)c1ccc(Br)o1)NCc1ccccn1	i
c1ccc(-c2cc3n(c2)CCc2ccccc2-3)cc1	i
CCOc1cc(S(=O)(=O)NC2CCCCCC2)ccc1F	420
CCc1cccc(NC(=O)C2CCCN(S(=O)(=O)c3c(C)[nH]c(=O)[nH]c3=O)C2)c1 (stereo not drawn)	82.8
Cc1ccccc1Nc1nc2nonc2nc1N1CCOCC1	i
O=C(Nc1nnc(C2CC2)s1)c1cc(-c2ccccc2)nn1-c1ccccc1	i
CN(C)C(CNC(=O)CN1C(=O)NC2(CCc3ccccc32)C1=O)c1ccco1 (stereo not drawn)	i
N#CC1=C(N)C(C#N)(C#N)[C@H](c2ccoc2)[C@H]2CN(Cc3ccccc3)CC=C12	212.5
O=C(Nc1ccccc1C(=O)NCCc1ccccc1)c1ccco1	i
COC(=O)C(C(=O)N1CCN(C)CC1)C1CCCCCC1 (stereo not drawn)	431
Cc1cc(C(=O)O)c(CSCc2cc(C(=O)O)oc2C)o1	i
CCN(C(=O)COC(=O)c1cccnc1Nc1cccc(C(F)(F)F)c1)C1CCS(=O)(=O)C1 (stereo not drawn)	i
COc1ccc(C(=O)CSc2nnc(-c3cc(C)cc(C)c3)o2)cc1	i
C(=C\c1ccccc1)/CSc1nnc(-c2ccccn2)n1Cc1ccco1	i
CN(C)S(=O)(=O)c1cccc(NC(=S)N(CCC#N)Cc2cccnc2)c1	453
